Compound activity deposited in PubChem BioAssay by several laboratories.
GPR7 antag: antagonists of human GPR7 (neuropeptides B/W receptor 1); inhibition, % at 4.4 µM; P48145; 290,000 compounds, 1.1% hits; GPR7-expressing cells, fluorescence antagonist assay; in the data active means inhibition above about 16%, passing the limit was not always enough;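 further: cells stimulated with the agonist NPW; 0% = agonist with vehicle and 100% = vehicle without agonist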
OX1R antag-1: blocks the human orexin 1 receptor. CHO/OX1R cells, Fluo-8 calcium fluorescence, orexin A. inhibition, % at 5 µM. 330,000 compounds, 0.43% hits. AID 434989;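 active means inhibition above its plate's threshold, mean inhibition of all tested compounds on the plate plus 3 SD, cut at about 37% in these data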;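 further: 0% = orexin A challenge wells and 100% = SB-334867-A antagonist wells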
Target sequence (O43613 whole entry, looked up): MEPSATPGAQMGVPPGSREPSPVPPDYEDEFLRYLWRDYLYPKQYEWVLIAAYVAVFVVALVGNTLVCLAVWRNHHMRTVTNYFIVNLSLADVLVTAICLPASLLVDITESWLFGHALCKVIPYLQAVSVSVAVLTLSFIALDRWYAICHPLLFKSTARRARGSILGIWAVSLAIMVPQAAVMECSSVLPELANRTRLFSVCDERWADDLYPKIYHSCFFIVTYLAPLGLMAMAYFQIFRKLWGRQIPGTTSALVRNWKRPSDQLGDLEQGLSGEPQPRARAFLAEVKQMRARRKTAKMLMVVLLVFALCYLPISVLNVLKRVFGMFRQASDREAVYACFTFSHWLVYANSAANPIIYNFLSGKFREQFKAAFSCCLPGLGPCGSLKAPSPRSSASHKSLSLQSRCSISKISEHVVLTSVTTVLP
CHO parental Ca: counter-screen for OX1R antagonists: effect in parental CHO cells; inhibition, % at 5.6 µM; 330,000 compounds, 0.63% hits; AID 463079; parental CHO-K1, ATP-induced calcium, Fluo-8 fluorescence;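 active means inhibition above that plate's mean sample inhibition plus 3 SD, cut at about 26% in these data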;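 further: 0% = ATP-challenged DMSO wells and 100% = DMSO wells without ATP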
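Material: parental CHO cells / Compound: single nominal dose of 5.6 µM per compound / Signal: Fluo-8 fluorescence / Replicates: singlicate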
OX1R antag-2: antagonists of human orexin 1 receptor (OX1R); O43613; OX1R-expressing cells, FRET antagonist read-out; inhibition, % at 6.6 µM; 330,000 compounds, 1.8% hits; in the data active means inhibition mostly above about 38%, no sharp cut-off; inactive means mostly below about 40%;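 further: 0% = agonist challenge alone and 100% = reference antagonist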
MPTP block: permeability transition pore inhibition. isolated mouse mitochondria, Ca2+ swelling absorbance, 30 min. inhibition, % at 10 µM. 360,000 compounds, 1.4% hits. AID 602449;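 active means inhibition of 50% or more, scaled per plate between neutral and stimulator controls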;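 further: 0% = DMSO wells given calcium and 100% = 1 mM EGTA wells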
MPTP counter: Rhodamine 123 counter-screen of mitochondrial pore hits; shares compounds with MPTP block; isolated mitochondria, membrane potential, Rhodamine 123 fluorescence; inhibition, % at 10 µM; 5,000 compounds, 78% hits; in the data active means inhibition above about 22%;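 further: 0% = DMSO vehicle and 100% = positive control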
MPTP abs DR: MPTP inhibition, dose response swelling confirmation | shares compounds with MPTP block | isolated mitochondria swelling, absorbance | IC50, µM | 780 compounds, 58% hits | AID 651561; in the data active means IC50 below about 20 µM
MPTP counter DR: MPTP inhibitor counter-screen activity, dose response | shares compounds with MPTP block | isolated mitochondria counterscreen, fluorescence read-out | IC50, µM | 780 compounds, 49% hits | AID 651564; in the data active means IC50 below about 80 µM
Active calls of the source: *; . = no result shown; ! = repeats disagree. A selection: hits, their analogues and other compounds. The true share with any hit is near 3.8%.

SMILES	GPR7 antag	OX1R antag-1	CHO parental Ca	OX1R antag-2	MPTP block	MPTP counter	others
CCCCOc1ccc(Br)cc1CSC(=N)N	74.7*	.	.	.	82.8*	108.0*
Cc1ccc(NC(=S)Nc2nc(CC(=O)Nc3ccccc3)cs2)cc1	-14.7	-3.8	-3.2	1.4	77.7*	83.9*
C=CCn1c(SCC(=O)c2cccs2)nc2sc(CC)cc2c1=O	-6.8	51.1*	55.9*	33.9	91.2*	76.9*
COc1ccccc1CNC(=O)[C@@H]1CCCN1S(=O)(=O)c1ccc(C)cc1	-6.2	-15.3	-28.5	18.2	-0.9	.
CCSCCc1nnc(NC(=O)Nc2cccc(C(F)(F)F)c2)s1	3.2	-18.5	-9.7	29.0	79.5*	72.6*
COc1cc(/C=N/NC(=O)c2nnn(-c3nonc3N)c2C(C)C)ccc1OCc1ccc(F)cc1	6.8	34.9	48.8*	7.9	61.6*	55.9*
COC(=O)c1ccc2nc(Nc3nc4ccc(F)cc4s3)sc2c1	2.0	-27.1	-10.2	24.3	89.2*	71.7*
O=C(Nc1ccc(Br)cc1)c1cc([N+](=O)[O-])cc([N+](=O)[O-])c1	-7.3	-12.4	5.8	27.5	101.8*	85.7*
CCC(Oc1ccc(Br)cc1)C(=O)N1CCN(c2ncccn2)CC1 (configuration not stated)	-12.0	-15.3	-1.6	6.7	0.5	.
CCCCn1c(N)c(-c2nc3ccccc3s2)c2c([N+](=O)[O-])nn(C)c(=O)c21	-2.9	-18.8	-9.9	6.4	97.4*	-1.2	MPTP abs DR=12.1*;MPTP counter DR=6.21*
COc1ccc(NC(=O)NCCCN2CCN(c3cc(C)ccc3C)CC2)cc1	-1.4	-27.6	-26.1	11.7	82.5*	-3.5	MPTP abs DR=15.4*;MPTP counter DR=39.4*
COC(=O)c1cc([N+](=O)[O-])c(C)c(C)n1	.	.	.	.	54.3*	-2.1	MPTP abs DR=>100;MPTP counter DR=>80
Cc1csc2c(N3CCN(C(=O)Nc4ccc(Cl)c(Cl)c4)CC3)ncnc12	-8.1	42.6*	20.6	36.4	88.0*	79.6*
Cc1c(N=Nc2c(-c3ccc([N+](=O)[O-])cc3)[nH]n(C(N)=S)c2=O)cccc1[N+](=O)[O-]	3.6	.	.	.	95.5*	67.4*
O=C(Nc1ccc(F)cc1F)NC1CC1	-26.3	-0.4	2.7	16.8	-0.5	.
COc1ccc(-c2c(C(F)(F)F)[nH]n3c(=O)cc(-c4ccccc4)nc23)cc1	-14.5	-8.7	-7.6	18.0	81.9*	41.9*
COc1ccc(CN(C)C(=O)/C=C/c2ccc(S(=O)(=O)N3CCCCCC3)cc2)cc1	.	2.6	-14.9	-1.1	0.8	.
O=C(N/N=C\c1ccc(Sc2ccccn2)o1)c1cccc(F)c1	3.4	-24.5	-19.2	38.4	-1.5	.
FC(F)(F)c1cccc(NC(=S)NC(c2ccccc2)c2ccccc2)c1	-1.7	-3.0	22.6	46.8	70.3*	83.4*
CC(OC(=O)CCc1nc2ccccc2c(=O)[nH]1)C(=O)c1ccc(C(C)(C)C)cc1 (configuration not stated)	-3.1	35.1	26.4	28.6	95.5*	85.9*
CCOc1ccc(NC(=S)NNC(=S)Nc2cccc(C(F)(F)F)c2)cc1	0.8	-6.9	-24.2	13.4	79.9*	56.5*
CCCCCCCCCC[n+]1cccc2c3ccccc3ccc21	69.9*	.	.	.	96.4*	97.4*
CN(C)c1cc(-c2ccc(Cl)cc2)oc(=O)c1Cl	-13.4	-32.1	-16.2	15.5	1.4	.
COc1ccc(CCNCC(O)COc2cccc(Br)c2)cc1 (configuration not stated)	-0.3	-46.7	-27.0	27.6	60.1*	-6.3	MPTP abs DR=5.13*;MPTP counter DR=46.9*
COCCNCCCCOc1ccc(Br)cc1C	6.7	-19.6	-6.4	19.5	-0.4	.
SMILES	GPR7 antag	OX1R antag-1	CHO parental Ca	OX1R antag-2	MPTP block	MPTP counter	others
CC[n+]1ccc(/C=C/c2ccc(N(C)C)cc2)c2ccccc21	10.9	.	.	.	119.1*	68.4*
Cc1ccc(N(C)S(=O)(=O)c2cccc(C(=O)NNC(=O)c3ccncc3)c2)cc1	.	-3.3	-5.2	-3.2	0.1	.
O=C(/C=C/c1ccccc1)Nc1cccc(S(=O)(=O)Nc2ccccc2F)c1	-14.7	-31.1	-11.5	17.8	50.9*	55.7*
C/C(C/C(C)=C1/SC(=S)NC1=O)=C1\SC(=S)NC1=O	-1.7	.	.	.	-1.4	.
COc1ccc(NS(=O)(=O)c2ccc(-c3cnc(C4CC4)o3)cc2)cc1OC	27.6	27.2	55.3*	53.3	91.5*	92.5*
O=C(CN1CCCC1)N/N=C/c1c(O)ccc2ccccc12	-8.4	-21.1	-14.5	18.5	-1.2	.
NNc1nc(-c2ccccc2)nc2sc3c(c12)CCCC3	-8.5	-17.4	-19.2	8.1	0.3	.
CCCCc1ccc(C2C3=C(CC(C)(C)CC3=O)NC3=C2C(=O)c2ccccc23)cc1 (configuration not stated)	-7.2	2.1	-9.5	17.0	70.7*	52.6*
O=C(NNC(=O)c1ccncc1)Nc1ccccc1	0.6	-7.6	-7.3	9.8	-1.1	.
COc1ccccc1CNC(=O)COC(=O)CCC(=O)c1cccs1	-13.0	-6.2	-9.0	26.1	1.1	.
Cc1cc(C)c(Cc2c(C)nc3c(C(=O)NCc4ccco4)cnn3c2C)c(C)c1	1.3	28.8	3.2	18.3	38.6	.
O=C1c2cccc3c(N4CCCCC4)ccc(c23)C(=O)N1c1ccc(Cl)cn1	-3.1	.	.	.	.	.
CC(C)C(=O)Nc1ccc(C(=O)NNC(=O)CCCOc2ccc(Cl)cc2Cl)cc1	3.0	-28.3	-14.4	6.0	0.1	.
Oc1ccc(-c2cnc3ccccc3n2)cc1	.	-7.6	-8.5	11.9	-0.4	.
Cc1ccc(OCCN2CCN(c3ncnc4sc(C)c(C)c34)CC2)cc1	8.1	-5.1	4.4	43.8*	97.0*	90.2*
N#Cc1cc([N+](=O)[O-])ccc1N1CCCC1	-14.8	-7.9	-5.8	30.6	0.5	.
COc1cccc2cc(C(=O)Nc3ccc(S(=O)(=O)NCC4CCCO4)cc3)c(=O)oc12 (configuration not stated)	-0.5	-20.1	-15.7	13.2	3.6	.
COc1ccccc1Nc1nc(-c2c(C)nc3ncccn23)cs1	0.9	.	.	.	70.7*	50.5*
O=c1c2ccccc2nc2ccc(NCc3cccs3)nn12	-8.9	-19.7	-2.9	19.1	-1.6	.
O=C(Nc1ccc(C(F)(F)F)cc1)c1cc(-c2cccnc2)nc2ccc(Br)cc12	-7.2	-17.3	-10.0	8.9	78.0*	2.0	MPTP abs DR=13*;MPTP counter DR=7.14*
